According to ChEMBL document CHEMBL4673335, “Store-Operated Calcium Entry as a Therapeutic Target in Acute Pancreatitis: Discovery and Development of Drug-Like SOCE Inhibitors” (J Med Chem, 2020):
Values belong to the compound of their own block, whether it stands above or below them. Activity calls are given as the source filed them. No cut-off for these calls is given here.

Legend:
[1] = target: T1, ORAI1/STIM1 (Homo sapiens) (UniProt Q96D31+Q13586); assay: Inhibition of STIM1/Orai1 (unknown origin) expressed in HEK293 cells assessed as reduction in tBHQ-induced calcium response at 10 uM relative to control; assay type: cell-based
T1 sequence (Q13586 23-685 partner limits assumed): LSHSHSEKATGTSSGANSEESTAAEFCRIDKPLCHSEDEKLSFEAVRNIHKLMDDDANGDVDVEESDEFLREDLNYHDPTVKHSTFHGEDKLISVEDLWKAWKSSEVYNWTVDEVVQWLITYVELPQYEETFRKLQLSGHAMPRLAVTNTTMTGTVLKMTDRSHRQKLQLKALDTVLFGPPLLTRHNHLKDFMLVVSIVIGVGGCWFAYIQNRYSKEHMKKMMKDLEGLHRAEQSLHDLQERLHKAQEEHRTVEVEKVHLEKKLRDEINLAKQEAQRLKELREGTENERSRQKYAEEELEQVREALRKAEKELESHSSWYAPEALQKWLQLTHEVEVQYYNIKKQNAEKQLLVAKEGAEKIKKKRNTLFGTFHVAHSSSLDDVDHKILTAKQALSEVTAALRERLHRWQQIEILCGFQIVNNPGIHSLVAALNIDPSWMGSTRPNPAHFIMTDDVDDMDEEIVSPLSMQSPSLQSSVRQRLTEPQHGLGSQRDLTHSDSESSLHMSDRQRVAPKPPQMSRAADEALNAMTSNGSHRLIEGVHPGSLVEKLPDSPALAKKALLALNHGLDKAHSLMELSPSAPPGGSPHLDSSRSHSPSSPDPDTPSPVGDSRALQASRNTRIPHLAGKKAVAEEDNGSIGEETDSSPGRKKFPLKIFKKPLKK
T1 sequence (Q96D31 whole entry): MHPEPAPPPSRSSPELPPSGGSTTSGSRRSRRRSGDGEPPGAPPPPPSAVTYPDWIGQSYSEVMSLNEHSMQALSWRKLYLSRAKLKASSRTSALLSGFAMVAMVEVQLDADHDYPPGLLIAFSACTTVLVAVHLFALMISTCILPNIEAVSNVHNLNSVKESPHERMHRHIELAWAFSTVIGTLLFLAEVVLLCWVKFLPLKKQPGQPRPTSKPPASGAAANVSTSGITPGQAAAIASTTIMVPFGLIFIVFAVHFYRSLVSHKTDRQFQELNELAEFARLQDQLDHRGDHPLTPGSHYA
Method in brief: (§1)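 HEK cells, calcium imaging by fluorescence microscopy. Ca2+ added after 600 s and intracellular levels recorded. Traces averaged over 200 cells, then scored as AUC, peak amplitude and slope of the Ca2+ rise versus untreated control. Compound working solutions diluted from a 50 mM DMSO stock to 0.1% DMSO in physiologic buffer.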

[2] = target: T1, ORAI1/STIM1 (Homo sapiens); assay: Inhibition of STIM1/Orai1 (unknown origin) expressed in HEK293 cells assessed as reduction in tBHQ-induced calcium response by measuring decrease in slope of calcium entry at 10 uM relative to control; assay type: cell-based; method in brief: as §1
[3] = target: T1, ORAI1/STIM1 (Homo sapiens); assay: Inhibition of STIM1/Orai1 (unknown origin) expressed in HEK293 cells assessed as reduction in tBHQ-induced calcium response by measuring decrease in peak amplitude of calcium entry at 10 uM relative to control; assay type: cell-based; method in brief: as §1
[4] = target: T1, ORAI1/STIM1 (Homo sapiens); assay: Inhibition of STIM1/Orai1 (unknown origin) expressed in HEK293 cells assessed as reduction in tBHQ-induced calcium response by measuring decrease in calcium entry AUC at 10 uM relative to control; assay type: cell-based; method in brief: as §1
[5] = Metabolic stability in mouse liver microsomes assessed as compound remaining after 1 hr; assay type: ADME, Microsome; conditions: read-out: Stabilty
Method in brief: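 Pooled male CD-1 mouse liver microsomes (20 mg/mL protein stock), NADPH-activated. Substrate at 5 μM. Residual parent measured after 1 h incubation.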

[6] = Thermodynamic aqueous solubility; assay type: physicochemical; conditions: read-out: Therm_solubility
Method in brief: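 About 3 mg compound in 3 mL deionized water, vortexed, sonicated 5 min, then shaken overnight at 25 °C. Filtered through a 0.22 μm membrane, DMSO added, diluted about 1:10 in water. Quantified by LC–UV against DMSO standard solutions.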

HEK293 [7] = assay: Cytotoxicity in HEK293 cells assessed as cell viability at 50 uM after 72 hrs by MTT assay; assay type: cell-based; conditions: human, hek293, 72 h
Method in brief: (§2)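 MTT viability in HEK cells after 72 h treatment at 50 μM, with or without 100 μM uridine. MTT at 0.25 mg/mL final for 60 min at 37 °C, solubilized in isopropyl alcohol/HCl (1 M), absorbance read at 570 nm. Mean ± SEM, Student t-test against control.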

ORAI1/STIM1 = ORAI1/STIM1 (Homo sapiens, UniProt Q13586+Q96D31); assay: Inhibition of STIM1/Orai1 (unknown origin) expressed in HEK293 cells assessed as reduction in tBHQ-induced calcium response; assay type: cell-based
ORAI1/STIM1, sequence (Q96D31 whole entry): as above
ORAI1/STIM1, sequence (Q13586 whole entry): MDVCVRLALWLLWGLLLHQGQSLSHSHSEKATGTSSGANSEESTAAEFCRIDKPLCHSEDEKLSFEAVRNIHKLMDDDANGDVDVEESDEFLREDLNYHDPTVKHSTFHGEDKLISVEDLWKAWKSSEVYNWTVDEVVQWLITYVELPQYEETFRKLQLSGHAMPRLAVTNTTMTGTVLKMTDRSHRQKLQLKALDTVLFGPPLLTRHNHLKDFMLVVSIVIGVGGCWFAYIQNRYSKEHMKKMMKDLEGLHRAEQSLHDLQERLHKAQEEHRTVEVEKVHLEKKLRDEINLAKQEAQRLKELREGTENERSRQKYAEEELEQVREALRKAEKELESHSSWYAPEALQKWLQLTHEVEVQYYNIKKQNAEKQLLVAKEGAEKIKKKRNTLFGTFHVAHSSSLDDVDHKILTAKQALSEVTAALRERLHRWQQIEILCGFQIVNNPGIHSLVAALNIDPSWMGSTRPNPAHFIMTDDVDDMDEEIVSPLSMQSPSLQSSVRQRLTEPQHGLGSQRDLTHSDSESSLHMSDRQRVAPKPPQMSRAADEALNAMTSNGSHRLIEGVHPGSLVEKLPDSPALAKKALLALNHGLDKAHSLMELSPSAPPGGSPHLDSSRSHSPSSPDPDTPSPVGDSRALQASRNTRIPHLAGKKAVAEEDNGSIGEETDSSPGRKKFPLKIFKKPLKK

HEK293 [8] = assay: Cytotoxicity in HEK293 cells assessed as cell viability at 10 uM after 24 hrs by MTT assay; assay type: cell-based; conditions: human, hek293, 24 h
Method in brief: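 MTT viability assay. HEK cells seeded at 20,000 per well, treated 24 h after plating for a further 24 h. MTT at 0.25 mg/mL final for 60 min at 37 °C. Crystals dissolved in isopropyl alcohol/HCl (1 M), absorbance read at 570 nm. Compounds diluted to 0.1% DMSO in culture medium.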

HEK293 [9] = assay: Cytotoxicity in HEK293 cells assessed as cell viability at 50 uM after 72 hrs in presence of excess uridine by MTT assay; assay type: cell-based; conditions: human, hek293, 72 h; method in brief: as §2
[10] = target: T1, ORAI1/STIM1 (Homo sapiens); assay: Activation of STIM1/Orai1 (unknown origin) expressed in HEK293 cells assessed as increase in tBHQ-induced calcium response by measuring increase in peak amplitude of calcium entry at 10 uM relative to control; assay type: cell-based; conditions: filed as opener, dose 3.0 µM, in the assay text read “at 3 uM” for “at 10 uM”; method in brief: as §1
[11] = target: T1, ORAI1/STIM1 (Homo sapiens); assay: Activation of STIM1/Orai1 (unknown origin) expressed in HEK293 cells assessed as increase in tBHQ-induced calcium response by measuring increase in AUC of calcium entry at 10 uM relative to control; assay type: cell-based; conditions: filed as opener, dose 3.0 µM, in the assay text read “at 3 uM” for “at 10 uM”; method in brief: as §1
Mus musculus [12] = assay: Anti pancreatitis activity in C57BL/6 mouse model of cerulein-induced acute pancreatitis assessed as reduction of inflammation and edema at 10 mg/kg, ip administered 30 and 150 mins after the first cerulein injection measured 5 hrs after first cerulein injection by H and E staining based assay; assay type: functional, organism-based
Method in brief: (§3)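 Acute pancreatitis induced in mice by i.p. cerulein injections. Test agent given i.p. at 10 mg/kg, 30 and 150 min after the first cerulein injection. Pancreas collected 5 h after the first cerulein injection, H&E stained and scored histologically for inflammation and edema.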

Mus musculus [13] = assay: Anti pancreatitis activity in C57BL/6 mouse model of cerulein-induced acute pancreatitis assessed as amelioration of histological scores at 10 mg/kg, ip administered 30 and 150 mins after the first cerulein injection measured 5 hrs after first cerulein injection by H and E staining based assay; assay type: functional, organism-based; method in brief: as §3
[14] = dose 3.0 µM, in the assay text read “at 3 uM” for “at 10 uM”

SMILES: COc1ccc(OC)c(-c2ccc(-n3cc(-c4ccccn4)nn3)cc2)c1
inhibition ([1]; dose 10.0 µM): 0%

SMILES: COC(=O)c1cc(-n2cc(-c3ccc(-c4cc(OC)ccc4OC)cc3)nn2)ccn1
inhibition ([1]; dose 10.0 µM): 73.5%

SMILES: O=C([O-])c1cccc(-c2cn(-c3ccc(-c4ccc5c(c4)OCCO5)cc3)nn2)c1.[Na+]
remaining at 1 h [5]: 94%
solubility thermodynamic [6]: 668 µg/mL

SMILES: COc1cc(OC)cc(-c2ccc(-n3cc(-c4cccc(C(=O)[O-])c4)nn3)cc2)c1.[Na+]
remaining at 1 h [5]: 92%
solubility thermodynamic [6]: 18.7 µg/mL

SMILES: O=C(O)c1cccc(C(=O)Nc2ccc(-c3ccc4c(c3)OCCO4)cc2)c1
Activity (HEK293 [7]): Toxic
Activity (HEK293 [8]): 50.3%
Activity (HEK293 [9]): Non-Toxic
inhibition ([1]; dose 10.0 µM): 51.8%

SMILES: COc1cccc(OC)c1-c1ccc(-c2cn(-c3cccc(C(=O)O)c3)nn2)cc1
Activity [10]: Active
Activity [11]: Active

SMILES: O=C(O)c1cccc(-n2cc(-c3ccc(-c4cccc5c4OCCO5)cc3)nn2)c1
inhibition ([1]; dose 10.0 µM): 44.1%

SMILES: O=C(O)c1cccc(-c2cn(-c3ccc(-c4ccc5c(c4)OCCO5)cc3)nn2)c1
inhibition [2]: Active
inhibition ([1]; dose 10.0 µM): 77.5%
inhibition [3]: Active
inhibition [4]: Active

SMILES: O=C(O)c1cccc(-n2cc(-c3ccc(-c4ccc5c(c4)OCCO5)cc3)nn2)c1
Activity (HEK293 [8]): 71.7%
inhibition ([1]; dose 10.0 µM): 81.1%

SMILES: O=C(O)c1cccc(NC(=O)c2ccc(-c3ccc4c(c3)OCCO4)cc2)c1
Activity (HEK293 [8]): 95.3%
Activity (HEK293 [9]): Non-Toxic
inhibition ([1]; dose 10.0 µM): 22.6%

SMILES: COc1cccc(-c2ccc(-c3cn(-c4cccc(C(=O)O)c4)nn3)cc2)c1OC
inhibition [2]: Active
IC50 (ORAI1/STIM1): 781 nM
inhibition ([1]; dose 10.0 µM): 93.3%
inhibition [3]: Active
inhibition [4]: Active

SMILES: Cc1c(-c2ccc(-c3ccccc3F)cc2)nc2ccc(F)cc2c1C(=O)O [BREQUINAR]
Activity (HEK293 [7]): Non-Toxic

SMILES: O=C(O)c1cccc(-c2cn(-c3ccc(-c4ccccc4)cc3)nn2)c1
inhibition ([1]; dose 10.0 µM): 51%

SMILES: COc1ccc(OC)c(-c2ccc(-c3cn(-c4cccnc4)nn3)cc2)c1
inhibition ([1]; dose 10.0 µM): 1.2%

The next lines start with results.

inhibition [2]: Active
inhibition ([1]; dose 10.0 µM): 74.7%
inhibition [3]: Active
inhibition [4]: Active
SMILES: COc1ccc(F)c(-c2ccc(-n3cc(-c4cccc(C(=O)O)c4)nn3)cc2)c1

inhibition ([1]; dose 10.0 µM): 79.9%
SMILES: COc1ccc(OC)c(-c2ccc(-n3cc(-c4ccnc(C(=O)O)c4)nn3)cc2)c1

inhibition [1, 14]: 29.5%
SMILES: COc1cccc(-c2ccc(-c3cn(-c4cccc(C(=O)O)c4)nn3)cc2)c1

IC50 (ORAI1/STIM1): 802 nM
SMILES: COc1cc(OC)cc(-c2ccc(-n3cc(-c4cccc(C(=O)O)c4)nn3)cc2)c1
Activity (HEK293 [7]): Non-Toxic
Activity (HEK293 [8]): 94.3%
Activity (HEK293 [9]): Non-Toxic

remaining at 1 h [5]: 91%
solubility thermodynamic [6]: 856 µg/mL
SMILES: COc1cccc(-c2ccc(-n3cc(-c4cccc(C(=O)[O-])c4)nn3)cc2)c1.[Na+]

inhibition [1, 14]: 23.6%
SMILES: CSc1cccc(-c2ccc(-n3cc(-c4cccc(C(=O)O)c4)nn3)cc2)c1

inhibition ([1]; dose 10.0 µM): 56.4%
SMILES: COc1ccc(-c2ccc(-n3cc(-c4cccc(C(=O)O)c4)nn3)cc2)c(OC)c1

inhibition ([1]; dose 10.0 µM): 25.8%
SMILES: COc1cccc(OC)c1-c1ccc(-n2cc(-c3cccc(C(=O)O)c3)nn2)cc1

IC50 (ORAI1/STIM1): 807 nM
SMILES: COc1cccc(-c2ccc(-n3cc(-c4cccc(C(=O)O)c4)nn3)cc2)c1 [listing 1 of 2 here]
Activity (HEK293 [7]): Non-Toxic
Activity (HEK293 [9]): Non-Toxic

inhibition [2]: Active
inhibition [1, 14]: 85.1%
inhibition [3]: Active
inhibition [4]: Active
SMILES: COc1cccc(-c2ccc(-n3cc(-c4cccc(C(=O)O)c4)nn3)cc2)c1 [listing 2 of 2 here]

remaining at 1 h [5]: 93%
solubility thermodynamic [6]: 1170 µg/mL
SMILES: COc1ccc(F)c(-c2ccc(-n3cc(-c4cccc(C(=O)[O-])c4)nn3)cc2)c1.[Na+]

inhibition [2]: Active
inhibition [1, 14]: 96.5%
inhibition [3]: Active
inhibition [4]: Active
SMILES: COc1cccc(-c2ccc(-n3cc(-c4cccc(C(=O)O)c4)nn3)cc2)c1OC
Activity (Mus musculus [12]): Active
Activity (Mus musculus [13]): Active
